Data taken from ChEMBL document CHEMBL1126315, “Pyrrolobenzodiazepines and related systems. 2. Synthesis and biological properties of isonoraptazepine derivatives” (1992).

What was measured:
Assay type in all cases: functional
[1] = system: Mus musculus; experiment: Compound was tested for total number of falls in 100 seconds after intraperitoneal administration of 37.5 mg/Kg in mice by rotarod test
In short: (§1)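 Mice (Swiss inbred, 5 male + 5 female per group) dosed ip in 1% Tween 80; Rota-Rod motor coordination assessed 80 min later. Falls counted over a 100 s observation period. Mean ± SEM vs vehicle controls, Dunnett t test.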

[2] = system: Mus musculus; experiment: Rotation number in mice was determined at 15 minutes after a dose of 10 mg/Kg
In short: (§2)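 Nomura water-wheel test: Swiss inbred mice (5 male, 5 female per group) dosed ip in 1% Tween 80, placed in a water tank with central wheel 1 h later. Wheel rotations counted by photointerrupter on the shaft, read at 9, 12 and 15 min. Mean ± SD vs vehicle controls.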

[3] = system: Mus musculus; experiment: Rotation number in mice was determined at 9 minutes after a dose of 10 mg/Kg; in short: as §2
[4] = system: Mus musculus; experiment: Rotation number in mice was determined at 12 minutes after a dose of 10 mg/Kg; in short: as §2
[5] = system: Mus musculus; experiment: Compound was tested for myorelaxant action (time in seconds on the horizontal wire with forelegs) after intraperitoneal administration of 37.5 mg/Kg in mice by traction test
In short: (§3)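 Traction test on Swiss inbred mice, 10 per group (5 male, 5 female), dosed ip in 1% Tween 80; run 70 min after dosing. Time for animals to place hind legs on horizontal wire recorded in seconds. Mean ± SEM vs vehicle-treated controls, Dunnett t test.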

[6] = system: Mus musculus; experiment: Compound was tested for total number of movements in 5 minutes after intraperitoneal administration of 37.5 mg/Kg in mice
In short: (§4)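 Open-field spontaneous activity 60 min after ip dosing in 1% Tween 80; Swiss inbred mice, 10 per group (5 male, 5 female), placed singly in 19 × 25 cm cages and monitored continuously for 5 min. Total movements as mean ± SEM vs vehicle controls.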

[7] = system: Mus musculus; experiment: Total number of falls in 100 seconds after intraperitoneal administration of 75 mg/Kg in mice by rotarod test; in short: as §1
[8] = system: Mus musculus; experiment: Total number of explored holes in 5 minutes after intraperitoneal administration of 75 mg/Kg in mice
In short: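 Hole-board exploration at 65 min after ip dosing (1% Tween 80 vehicle) in Swiss inbred mice, 10 per group (5 male, 5 female). Holes explored counted by infrared detector below the hole lines over 5 min. Mean ± SEM vs vehicle controls, Dunnett t test.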

[9] = system: Mus musculus; experiment: Total number of movements in 5 minutes after intraperitoneal administration of 75 mg/Kg in mice; in short: as §4
[10] = system: Mus musculus; experiment: Myorelaxant action (time in seconds on the horizontal wire with forelegs) after intraperitoneal administration of 75 mg/Kg in mice by traction test; in short: as §3
[11] = system: Mus musculus; experiment: Compound at an intraperitoneal dose of 10 mg/Kg was tested for the inhibition of abdominal constriction in mice; conditions: Abdomen, ip
In short: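 Swiss inbred mice (25 ± 3 g), 10 per group (5 male, 5 female), given compound ip in 1% Tween 80. Clonidine 0.1 mg/kg po 30 min later, then phenylquinone 3.75 mg/kg ip in 5% aqueous ethanol 20 min after that. Writhing counted by observer over 10 min starting 5 min post-injection; % inhibition relative to controls.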

[12] = system: Mus musculus; experiment: Writhing number was determined against clonidine induced analgesia by the compound at an intraperitoneal dose of 10 mg/Kg in mice
[13] = system: Mus musculus; experiment: Compound was tested for total number of falls in 100 seconds after intraperitoneal administration of 10 mg/Kg in mice by rotarod test
In short: (§5)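 Swiss inbred mice (25 ± 3 g), groups of 10 (5 male, 5 female), given drug ip in 1% Tween 80; vehicle-treated controls. Single sequence per animal: open-field movements counted over 5 min at 60 min, hole-board explorations (infrared counting, 5 min) at 65 min, traction-test wire time at 70 min, Rota-Rod falls over 100 s at 80 min. Mean ± SEM, Dunnett t test.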

[14] = system: Mus musculus; experiment: Compound was tested for total number of explored holes in 5 minutes after intraperitoneal administration of 10 mg/Kg in mice; in short: as §5
[15] = system: Mus musculus; experiment: Rotation number in mice was determined at 15 minutes after a dose of 2.5 mg/Kg
In short: (§6)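 Nomura water-wheel test in Swiss inbred mice (25 ± 3 g), groups of 10 (5 male, 5 female). Drug given ip in 1% Tween 80, single dose. Mouse placed in a water tank with a central wheel 1 h after dosing. Wheel rotations counted by photointerrupter, read at 9, 12 and 15 min. Mean ± SD versus vehicle controls.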

[16] = system: Mus musculus; experiment: Rotation number in mice was determined at 15 minutes after a dose of 5 mg/Kg; in short: as §6
[17] = system: Mus musculus; experiment: Rotation number in mice was determined at 9 minutes after a dose of 2.5 mg/Kg; in short: as §6
[18] = system: Mus musculus; experiment: Rotation number in mice was determined at 9 minutes after a dose of 5 mg/Kg; in short: as §6
[19] = system: Mus musculus; experiment: Compound was tested for total number of movements in 5 minutes after intraperitoneal administration of 10 mg/Kg in mice; in short: as §5
[20] = system: Mus musculus; experiment: Rotation number in mice was determined at 12 minutes after a dose of 2.5 mg/Kg; in short: as §6
[21] = system: Mus musculus; experiment: Rotation number in mice was determined at 12 minutes after a dose of 5 mg/Kg; in short: as §6
[22] = system: Mus musculus; experiment: Compound was tested for myorelaxant action (time in seconds on the horizontal wire with forelegs) after intraperitoneal administration of 10 mg/Kg in mice by traction test; in short: as §5

| SMILES | Rotation number [2] | Rotation number [3] | Rotation number [4] | Activity [7] | Exploratory activity [8] | Spontaneous motor activity [9] | Time [10] | also measured |
| --- | --- | --- | --- | --- | --- | --- | --- | --- |
| c1ccc2c(c1)CN1CCNCC1c1cccn1-2 (stereo unspecified) | 12 | 17 | 10 |  |  |  |  | Activity [1]: 3; Time [5]: 4.9 s; Spontaneous motor activity [6]: 111 |
| O=C1CNCC2c3cccn3-c3ccccc3CN12 (stereo unspecified) | 10 | 15 | 17 |  |  |  |  |  |
| CN1CCN2Cc3ccccc3-n3cccc3C2C1 (stereo unspecified) | 11 | 21 | 16 | 5 | 3.8 | 96 | 4.4 s |  |
| O=C1CN(Cc2ccc(F)cc2)CC2c3cccn3-c3ccccc3CN12 (stereo unspecified) |  |  |  | 1.8 | 6 | 178 | 4.2 s |  |
| CN1CC(=O)N2Cc3ccccc3-n3cccc3C2C1 (stereo unspecified) | 10 | 17 | 14 | 8.7 | 13 | 90 | 1 s |  |
| CCN1CC(=O)N2Cc3ccccc3-n3cccc3C2C1 (stereo unspecified) | 22 | 22 | 17 | 0.4 | 9.8 | 285 | 2.1 s |  |
| CC(=O)N1CC(=O)N2Cc3ccccc3-n3cccc3C2C1 (stereo unspecified) | 49 | 54 | 57 | 1 | 10.7 | 121 | 3.5 s |  |
| CC(=O)N1CCN2Cc3ccccc3-n3cccc3C2C1 (stereo unspecified) | 17 | 21 | 23 |  |  |  |  |  |
| O=C1NCC(=O)N2Cc3ccccc3-n3cccc3C12 (stereo unspecified) | 11 | 18 | 15 | 2.5 | 14.7 | 247 | 5.5 s | inhibition in vivo at 10 mg/kg [11]: 43%; Writhing number [12]: 12 |
| O=C1CN(Cc2ccccc2)CC2c3cccn3-c3ccccc3CN12 (stereo unspecified) | 31 | 45 | 41 |  |  |  |  |  |
| C=CCN1CCN2Cc3ccccc3-n3cccc3C2C1 (stereo unspecified) | 14 | 16 | 16 |  |  |  |  |  |
| O=C1CC2c3cccn3-c3ccccc3CN2C(=O)CN1 (stereo unspecified) | 27 | 35 | 27 | 0.6 | 17.2 | 173 | 2.3 s |  |
| O=C(c1ccc(Cl)cc1)N1CCN2Cc3ccccc3-n3cccc3C2C1 (stereo unspecified) | 7 | 7 | 6 |  |  |  |  |  |
| Clc1ccc(CN2CCN3Cc4ccccc4-n4cccc4C3C2)cc1 (stereo unspecified) | 11 | 22 | 14 | 2.1 | 9.3 | 142 | 2 s |  |
| O=C1CN(Cc2ccc(Cl)cc2)CC2c3cccn3-c3ccccc3CN12 (stereo unspecified) |  |  |  |  |  |  |  | inhibition in vivo at 10 mg/kg [11]: 63%; Writhing number [12]: 8 |
| CCN1CCN2Cc3ccccc3-n3cccc3C2C1 (stereo unspecified) | 24 | 30 | 27 | 1.1 | 7.6 | 188 | 3.1 s |  |
| CN1CCN2c3ccccc3Cn3cccc3C2C1 (stereo unspecified) [APTAZAPINE] | 2 | 8 | 5 | 6.5 | 0.5 | 59 | 8.1 s | Activity [13]: 5; Exploratory activity [14]: 8.8; Rotation number [15]: 2; Rotation number [16]: 2; Rotation number [17]: 12; Rotation number [18]: 5; Spontaneous motor activity [19]: 168; inhibition in vivo at 10 mg/kg [11]: 14%; Rotation number [20]: 3; Rotation number [21]: 8; Writhing number [12]: 18; Time [22]: 2.5 s |
| CN(C)CCCN1c2ccccc2CCc2ccccc21 [IMIPRAMINE] | 36 | 48 | 40 |  |  |  |  | Activity [1]: 4.8; inhibition in vivo at 10 mg/kg [11]: 100%; Time [5]: 5.7 s; Spontaneous motor activity [6]: 183 |
